Dynein transport: inhibitors of GR-EGFP nuclear translocation, primary screen, dynein cargo transport inhibitor project, imaging, high-content, 3617.4 mouse cells | z-score, hits read low | test concentration mostly 20 µM; stimulated with dexamethasone, 1 µM; active compounds read low | hit rate 0.47% among 220,000;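 active means plate z-score of nuclear minus cytoplasmic receptor signal below a set negative limit, without overly bright fluorescence or cell loss, cut at about -3.5 in these data, passing the limit was not always enough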;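 further: z-score of nuclear minus cytoplasmic ring GR-EGFP intensity difference per well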
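Schedule: 48 h induction, then 1 h compound, then 30 min agonist, 37 °C. Buffer or medium: tetracycline-free induction medium containing charcoal-stripped FBS. Reagent: 1.0 µM final dexamethasone stimulus. Evaluation: nuclear versus cytoplasmic GR-EGFP signal, averaged per well. Signal: high-content fluorescence imaging after fixation.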
HSV replic up: enhancers of HSV replication in host cells, fold increase, host cell viability | HSV replication augmentation in cells | maximum fold increase | hit rate 0.005% among 220,000; in the data active means maximum fold increase above about 1.5; tested in PC3 cells
b-catenin transl: modulators of beta-catenin nuclear translocation, primary screen, imaging, HeLa cells, immunofluorescence, high-content; nuclear translocation activity, % at 5 µM; hit rate 0.3% among 190,000;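 active means nuclear translocation activity above 50% at 5 µM, with a well cell count of 50 or more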;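 further: per-cell ratio of nuclear to cytoplasmic median beta-catenin stain intensity; plate controls were DMSO negative control for no effect and GSK-3 inhibitor IX positive control for full effect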
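System: Human HeLa cells, endogenous beta-catenin | Compound dosing: 5 µM primary, 0.02–20 µM confirmation | Timing: 24 h compound exposure at 37°C, 5% CO2 | Measured by: Fluorescence imaging of beta-catenin antibody stain plus DAPI | Read-out basis: % activation of per-cell nuclear versus cytoplasmic median beta-catenin signal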
Lmaj promast: Leishmania major promastigote growth inhibition, primary screen | Leishmania major promastigotes, resazurin fluorescence viability | inhibition, % at 10 µM | hit rate 9% among 200,000 | AID 1063, 2008; in the data active means inhibition above about 50%;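 further: promastigotes grown with compound for 44 hours at 28 °C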
MT stabilizer: microtubule stabilizers in HeLa cells, primary screen, imaging, high-content imaging. HeLa tubulin immunostaining HCS, 24 h; share of cells brighter than vehicle mean+2SD. hit rate 0.83% among 200,000. % tubulin-high responders, % at 10 µM. AID 2205, 2009;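 active means plate Z-score above 3 for both tubulin-high and condensed-nucleus cell shares, with cell loss under 80%, at 10 µM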;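 further: anti alpha tubulin signal scored within the nucleus-defined area of each cell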
Lmaj promast 1uM: Leishmania major promastigote growth inhibition, confirmation, 1 µM repeat of primary hits | shares compounds with Lmaj promast | L. major promastigote growth, resazurin fluorescence, 48 h | inhibition, % at 1 µM | hit rate 13% among 1,100;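 active means inhibition above about 50% in both repeat tests, limit read from the data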
* marks the source's active call; other numbers are inactive results; i = inactive; nt = not tested or not shown. Hits are enriched below; roughly 8.9% of the tested compounds scored in any of these assays.

SMILES	Dynein transport	HSV replic up	b-catenin transl	Lmaj promast	MT stabilizer	Lmaj promast 1uM
CC1CCc2sc(NC(=S)NC(=O)c3ccccc3)c(C#N)c2C1 (stereo unspecified)	-1	i	-5	34	11	nt
CCCn1c(CCc2ccccc2)nnc1SCC(=O)N1CCOCC1	-0.84	i	-1	-3	1	nt
Cc1ccc(C(O)P(=O)(OC2CCCCC2)OC2CCCCC2)cc1 (stereo unspecified)	-0.97	i	nt	89*	1	13
CCCCCCCCn1cnc2c(N)c(C)c(C)cc21	0.7	i	nt	91*	2	-4
CCOc1ccc(CN2CCN(C/C=C/c3ccc(OC)cc3)CC2CCO)cc1 (stereo unspecified)	-0.42	i	2	23	1	nt
O=C(Nc1nc(-c2ccccc2)cs1)C1COc2ccccc2O1 (stereo unspecified)	-0.44	i	4	3	1	nt
CCOC(=O)C(C)On1c(-c2cccc(Cl)c2)nc2ccc([N+](=O)[O-])cc21 (stereo unspecified)	-0.77	i	1	95*	2	-3
NCC12CC3CC(C1)CC(c1ccc(Cl)cc1)(C3)C2	3.4	i	12	100*	4	94*
Cc1ccc(C(=O)OCC(=O)c2ccc(Cl)s2)s1	-0.8	i	0	92*	5	-8
COc1ccc(NC2=Nc3cccc4cccc2c34)cc1	-0.52	i	-1	74*	2	27
Cc1[nH]c2c(ccc3ccccc32)c1C1C(CCN)C1(C)C (stereo unspecified)	10	i	3	100*	4	-21
Cc1ccc(S(=O)(=O)NCCC(=O)Nc2nnc(C3CC3)s2)cc1C	2	i	-7	3	5	nt
N#CC1(c2ccccc2)CCCN1C(=O)c1ccco1 (stereo unspecified)	-0.6	i	-1	-5	6	nt
Cc1nc(-c2cn[nH]c2)c2cc(C)oc2n1	-0.16	i	0	62*	4	-8
COc1ccc(NC(=O)c2cc([N+](=O)[O-])ccc2N2CCCC2)cc1	-0.087	i	5	-3	3	nt
Cc1cccc(C(=O)O/N=C2\CCSc3ccc(C)cc32)c1	-0.051	i	-4	-5	4	nt
C/C(=N\OCC(=O)NCC(F)(F)F)c1cc2ccccc2o1	-0.61	i	nt	56*	1	-2
COc1ccc(-c2nc(NC(=O)c3cc(C(C)(C)C)nn3C)sc2C)cc1	-1.3	i	-2	70*	3	9
Cc1[nH]c2ccccc2c1C(c1ccccn1)N1CCCC1 (stereo unspecified)	1.5	i	0	20	5	nt
CN(C)c1ccc(/C=N/N2C(=N)N(c3ccccc3)C(=S)C2=Nc2ccccc2)cc1	-0.46	nt	nt	1	28	nt
COc1cccc2c(=O)c(C/C=C(/C)Cl)c(C)[nH]c12	-1.3	i	-4	100*	2	99*
O=C(O)c1ccccc1C(=O)N1CCN(C(=O)c2ccccc2Cl)CC1	-0.15	i	0	-7	2	nt
CN1/C(=C\C(=S)NC(=O)c2ccccc2Cl)C(C)(C)c2ccccc21	0.66	i	9	45	4	nt
Cc1cccc2cc(CN(Cc3cccs3)C3(c4nnnn4C4CCCC4)CCCC3)c(=O)[nH]c12	0.09	i	-8	73*	6	nt
CO/N=C/C(=N\Nc1ccc(OC)cc1)C(=O)c1ccc(F)cc1	-0.043	i	4	0	2	nt
SMILES	Dynein transport	HSV replic up	b-catenin transl	Lmaj promast	MT stabilizer	Lmaj promast 1uM
Cn1cccc1CC(=O)N/N=C/c1ccc(C(C)(C)C)cc1	0.76	i	1	nt	nt	nt
CCCOC(=O)c1ccc(NC(=O)CSC2=Nc3ccccc3C3CC=NN23)cc1 (stereo unspecified)	1.1	i	nt	98*	2	nt
O=C(Cn1c(=O)oc2cc(S(=O)(=O)N3CCCCCC3)ccc21)NC1CCCCCCC1	-0.52	i	nt	-1	5	nt
COc1ccc(-n2cc(-c3ccc(OC)c(OC)c3)[nH]c2=S)cc1	0.69	i	-1	-3	1	nt
COc1ccc2c(c1)CCc1c(C(=O)N3CCCCCC3)noc1-2	-0.79	i	0	3	3	nt
Cc1c(NC(=O)OC(C)C)sc(=S)n1C	-1.4	i	0	97*	3	10
Cc1[nH]c2ccccc2c1/C=C/c1cc[n+](C)cc1	0.42	nt	nt	65*	4	-11
Cc1ccc(CSCC(=O)N2CCN(c3ccccc3)CC2)cc1	0.92	i	1	-4	2	nt
O=C(CN1CCN(Cc2ccc3c(c2)OCO3)CC1)Nc1ccc2c(c1)OCCO2	-0.29	i	-1	91*	2	nt
C/C(CCN1CCc2nc(-c3ccccc3)c(-c3ccccc3)cc2C1)=N\O[C@@H](C)c1cc(-c2c(C)cc(C)cc2C)no1	-1.2	nt	nt	83*	3	-12
O=C1C2ON(c3ccc(Br)cc3)C(c3cccnc3)C2C(=O)N1C1CCCCC1 (stereo unspecified)	-0.81	nt	1	85*	2	72*
COc1ccc(C(=O)C2CCCN(Cc3ccc(C#CCCO)cc3)C2)c(OC)c1 (stereo unspecified)	-0.17	i	-1	-2	2	nt
CN1C(=O)CC(N2CCN(c3ccc(Cl)cc3)CC2)C1=O (stereo unspecified)	0.65	i	1	42	1	nt
C/C(CCN1CCc2nc(-c3ccccc3)c(-c3ccccc3)cc2C1)=N\O[C@H](C)c1cn([C@H](CO)Cc2ccccc2)nn1	0.24	nt	nt	3	3	nt
Cc1ccc(NC(=S)N2CCN(CCN3C(=O)c4cccc5cccc(c45)C3=O)CC2)cc1	0.46	i	0	100*	3	nt
CCc1nnc(NS(=O)(=O)c2ccc(NC(=S)NC(=O)c3ccncc3)cc2)s1	-0.96	i	2	nt	nt	nt
CCOC(=O)N1CCC(NS(=O)(=O)c2cc3c(cc2Cl)NC(=O)CO3)CC1	0.8	i	0	55*	4	-8
O=C(c1ccc(-c2ccccc2)cc1)C1CCCN(C(=O)Cn2cncn2)C1 (stereo unspecified)	-0.7	i	2	4	2	nt
CCN1CCN(c2cc(C)c3cc(NC(=O)c4ccc5c(c4)OCO5)ccc3n2)CC1	0.89	i	-3	100*	4	nt
Nc1nonc1-c1nc2ccccc2n1CC(=O)Nc1ccccc1	0.19	i	0	nt	nt	nt
Cc1onc(-c2ccccc2Cl)c1-c1nc(-c2ccccn2)no1	1.3	nt	0	75*	7	15
COc1ccc(C(N)CCc2ccc(C)o2)cc1 (stereo unspecified)	1.2	nt	-1	54*	7	-15
Cc1cc(C)c(COCc2cc(/C=N/O)c(C)cc2C)cc1/C=N/O	0.06	i	-11	89*	2	-10
Cn1c(-c2ccc(F)cc2)cnc1NCc1ccc(F)cc1	-0.4	i	-2	88*	3	nt
